These results are taken from PubChem BioAssay.

Test [1] is described as follows: Her2 expression decrease, cell viability multiplex – SKBR3 breast tumor cells, AlphaScreen, ATP viability, primary screen (AID 461;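 active means Her2 level under about 52% in both replicate screens, with viability over 70% of control, limit read from the data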;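 on Her2 level: lower value means less Her2 protein in the cells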;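 on viability: percent of carrier control wells set as 100% viability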). The following applies: SKBR3 Her2 protein level, 18-24 h, measured here: SKBR3 viability, ATP luminescence, at 10 µM. For orientation: In Alpha technology, singlet oxygen from a donor bead excites a nearby acceptor bead.
For test [2], the target named is Receptor tyrosine-protein kinase erbB-2 (Homo sapiens) (UniProt P04626). Described as above. Conditions: 18-24 h, at 10 µM, stronger effect = lower value.
A short description of test [3]: reduced viability of SK-BR-3 breast cancer cells – cell-based, 24 h, human, pilot screen (AID 572;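 active means viability at or below 10% of carrier control in both of two separate runs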;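 further: compound exposure lasted between 18 and 24 h rather than exactly 24 h; 100% = carrier-treated control wells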). Conditions: SK-BR-3 viability, CellTiter-Glo luminescence, at 10 µM, stronger effect = lower value. (In general: In ATP-based viability assays light output follows the ATP content of the culture.)
The nature of test [4]: HUVEC growth inhibition – cell-based, human, primary screen (AID 575;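 active means viability at or below 30% in both replicate assays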;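 further: 100% = median of untreated cell wells with 0.1% DMSO on each plate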). Conditions: HUVEC proliferation, CellTiter-Glo luminescence, 72 h; at 10 µM; stronger effect = lower value. Summed up:
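system = HUVEC primary cells | amount = 1250 cells/well | buffer or medium = supplemented EBM, 2% fetal bovine serum | dosing = single-point 10 µM, DMSO 0.1% final | times = 72 h compound incubation | detection = CTG luminescence | read-out = % viability relative to median vehicle-well signal on each plate | control set = vehicle and MePR control wells | format = collagen-coated 384-well format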

Test [5] in a line: H69AR cell proliferation blockers – human, duplicate replicates, primary screen (AID 580).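 Further: 100% = mean luminescence of untreated wells and 0% = no signal.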 Conditions: H69AR lung tumor cells viability, ATP luminescence, 72 h; at 10 µM; stronger effect = lower value.
Test [6] is described as follows: MRP1 drug-resistance reversers in H69AR cells – cell-based, doxorubicin co-treatment, pilot screen (AID 601;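 active means viability loss from added drug above about 55%, and viability with drug at most 40%, in both replicates, limit read from the data, passing the limit was not always enough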). Conditions: CellTiter-Glo, 72 h, at 10 µM; for differential viability (reversal): stronger effect = higher value.
The nature of test [7]: yeast transport mutant growth inhibition pilot in 384-well plates, post-Golgi transport modulator project (AID 636; in the data active means inhibition above about 31%). The following applies: absorbance 615 nm, about 18 h, stronger effect = higher value.
Test [8] can be described thus: growth suppression of yeast trafficking mutant, preliminary HTS, modulators of trafficking downstream of Golgi apparatus project, 1536-format plate, OD 615 nm (AID 637; in the data active means inhibition above about 30%). Conditions: yeast transport mutant growth, absorbance 615 nm, 18 h; stronger effect = higher value.
[9] abbreviates: H69AR cells + 2 uM doxorubicin, measured here: viability with 2 uM doxorubicin, stronger effect = lower value.
Setting [10] is: H69AR cells, compound alone cytotoxicity.

The source made the active and inactive calls.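 How the source made its calls, unless noted: active means viability at or under a set limit in both replicates, limit being median viability minus 3 SD (cut at about 48% in these data, passing the limit was not always enough); inconclusive means at or under the limit in just one replicate; inactive means at or above the limit in both replicates.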

Receptor tyrosine-protein kinase erbB-2 (Homo sapiens), sequence (P04626 whole entry, looked up): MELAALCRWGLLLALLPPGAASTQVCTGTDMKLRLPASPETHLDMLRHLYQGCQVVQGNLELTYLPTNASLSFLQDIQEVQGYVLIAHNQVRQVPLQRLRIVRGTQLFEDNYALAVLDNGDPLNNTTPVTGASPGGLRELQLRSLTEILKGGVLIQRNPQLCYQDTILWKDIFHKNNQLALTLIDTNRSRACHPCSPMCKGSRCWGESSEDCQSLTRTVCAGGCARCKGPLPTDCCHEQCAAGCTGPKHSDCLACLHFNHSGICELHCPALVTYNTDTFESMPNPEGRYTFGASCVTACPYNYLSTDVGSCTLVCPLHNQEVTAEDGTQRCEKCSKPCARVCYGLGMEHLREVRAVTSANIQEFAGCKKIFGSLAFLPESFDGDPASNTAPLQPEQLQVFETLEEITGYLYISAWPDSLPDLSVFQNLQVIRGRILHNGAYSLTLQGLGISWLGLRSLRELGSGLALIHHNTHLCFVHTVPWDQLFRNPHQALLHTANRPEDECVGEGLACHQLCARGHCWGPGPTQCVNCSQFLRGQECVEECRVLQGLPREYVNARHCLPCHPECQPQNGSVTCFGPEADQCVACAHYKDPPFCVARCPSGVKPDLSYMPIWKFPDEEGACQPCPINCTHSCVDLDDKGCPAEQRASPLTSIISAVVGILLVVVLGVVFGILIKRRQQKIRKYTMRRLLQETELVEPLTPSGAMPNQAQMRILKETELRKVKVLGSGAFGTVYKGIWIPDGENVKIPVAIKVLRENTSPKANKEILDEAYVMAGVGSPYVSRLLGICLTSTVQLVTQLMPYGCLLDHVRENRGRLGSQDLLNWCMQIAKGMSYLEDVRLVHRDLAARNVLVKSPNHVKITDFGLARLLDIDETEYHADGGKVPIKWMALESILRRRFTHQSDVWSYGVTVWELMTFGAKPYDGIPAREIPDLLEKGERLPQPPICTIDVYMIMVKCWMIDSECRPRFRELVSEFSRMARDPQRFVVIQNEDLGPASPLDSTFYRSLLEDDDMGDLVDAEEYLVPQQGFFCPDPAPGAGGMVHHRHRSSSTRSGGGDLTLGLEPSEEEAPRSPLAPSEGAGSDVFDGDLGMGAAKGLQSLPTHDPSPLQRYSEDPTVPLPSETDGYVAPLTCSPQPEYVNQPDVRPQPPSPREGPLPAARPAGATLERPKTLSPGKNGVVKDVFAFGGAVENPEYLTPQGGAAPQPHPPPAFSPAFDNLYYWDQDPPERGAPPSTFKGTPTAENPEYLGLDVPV

On to `COC(=O)c1c(NC(=O)c2ccc(S(=O)(=O)N3CCOCC3)cc2)sc2c1CCN(C)C2`, for which the viability in test [1] was 96%; in test [3], 96% (inactive); in test [4], 94.8% (inactive); in test [5] it was 90% (inactive); in test [6] (setting [9]), 95.3%; in test [6] (setting [10]), 90%. Moreover, in test [2], the Her2 level was 106% (inactive). In addition, the differential viability (reversal) in test [6] (H69AR cells + 2 uM doxorubicin) is -5.3% (inactive). Also, the figures for the inhibition in test [7] and in test [8] were -5.26% (inactive) and -7.46% (inactive), respectively.

As to `CC1CCCCC1NC(=O)Cn1nnc(-c2ccc(Cl)cc2)n1` (stereo not given), the viability in test [1] is 86%; in test [3], 86% (inactive); in test [4] it was 72.7% (inactive); in test [5], 91.9% (inactive); in test [6] (setting [9]) it was 77.3%; in test [6] (setting [10]), 91.9%. In addition, the Her2 level in test [2] was 92.5% (inactive). Moreover, in test [6] (H69AR cells + 2 uM doxorubicin), the differential viability (reversal) was 14.6% (inactive). In addition, the values for the inhibition in test [7] and in test [8] were -1.3% (inactive) and -5.4% (inactive), respectively.

As for `O=C(Cn1nnc(-c2ccc(S(=O)(=O)N3CCCC3)cc2)n1)NCC1CCCO1` (stereo not given), the viability in test [1] is 86%; in test [3], 86% (inactive); in test [4], 89% (inactive); in test [5] it was 101% (inactive); in test [6] (setting [9]), 98.7%; in test [6] (setting [10]), 101%. For the same compound, the Her2 level in test [2] is 99% (inactive). Besides, the differential viability (reversal) in test [6] (H69AR cells + 2 uM doxorubicin) was 2.39% (inactive). In addition, the results for the inhibition in test [7] and in test [8] were -3.78% (inactive) and 2.95% (inactive), respectively.

Regarding `CC(=O)c1cccc(N(CC(=O)N2CCCC2)S(C)(=O)=O)c1`, the viability in test [1] was 91.5%; in test [3], 91.5% (inactive); in test [4], 99.3% (inactive); in test [5], 99.7% (inactive); in test [6] (setting [9]), 94.1%; in test [6] (setting [10]), 99.7%. Besides, the Her2 level in test [2] was 93% (inactive). Moreover, the differential viability (reversal) in test [6] (H69AR cells + 2 uM doxorubicin) was 5.66% (inactive). For the same compound, the figures for the inhibition in test [7] and in test [8] were -6.67% (inactive) and 0.48% (inactive), respectively.

Turning to `COC(=O)c1cc2ccsc2n1CC(=O)Nc1cc(C)cc(C)c1`, the viability in test [1] was 96.5%; in test [3], 96.5% (inactive); in test [4], 64% (inactive); in test [5] it was 84.8% (inactive); in test [6] (setting [9]), 84.8%; in test [6] (setting [10]), 84.8%. Further, in test [2], the Her2 level was 124% (inactive). Moreover, the differential viability (reversal) in test [6] (H69AR cells + 2 uM doxorubicin) is -0.08% (inactive). The inhibition in test [7] is 1.92% (inactive); in test [8] it was 14.3% (inactive).

In the case of `COc1ccc(Cn2nnnc2C(c2ccccc2OC)N2CCC(C(N)=O)CC2)cc1` (stereo not given), the viability in test [1] was 100%; in test [3], 100% (inactive); in test [4] it was 105% (inactive); in test [5], 85.4% (inactive); in test [6] (setting [9]) it was 84%; in test [6] (setting [10]), 85.4%. In addition, in test [2], the Her2 level was 91% (inactive). In addition, the differential viability (reversal) in test [6] (H69AR cells + 2 uM doxorubicin) was 1.34% (inactive). In addition, the inhibition in test [7] was -5.73% (inactive); in test [8], 8.52% (inactive).

Consider `CCOC(=O)C1=C(NC#N)OC(C)=C(C)C1c1ccc(O)cc1` (stereo not given), for which the viability is 92.5% in test [1]; 92.5% (inactive) in test [3]; 95.1% (inactive) in test [4]; 90.3% (inactive) in test [5]; 86.4% in test [6] (setting [9]); 90.3% in test [6] (setting [10]). In test [2], the Her2 level was 79% (inactive). Besides, the differential viability (reversal) in test [6] (H69AR cells + 2 uM doxorubicin) is 3.92% (inactive). The inhibition in test [7] is 0.27% (inactive); in test [8], 0.65% (inactive).

`Cc1nnc(SCc2cnc(-c3ccccc3)o2)[nH]c1=O`: the viability in test [1] is 94%; in test [3] it was 94% (inactive); in test [4] it was 86.7% (inactive); in test [5], 98% (inactive); in test [6] (setting [9]), 85.8%; in test [6] (setting [10]), 98%. In addition, the Her2 level in test [2] was 86% (inactive). In addition, the differential viability (reversal) in test [6] (H69AR cells + 2 uM doxorubicin) was 12.2% (inactive). In addition, the inhibition in test [7] is 2.76% (inactive); in test [8], -0.66% (inactive).

`O=C(CSc1ncnc2c1cnn2-c1ccccc1)Nc1ccccc1`: the viability in test [1] was 96%; in test [3], 96% (inactive); in test [4] it was 63.1% (inactive); in test [5] it was 79.7% (inactive); in test [6] (setting [9]), 72.2%; in test [6] (setting [10]) it was 79.7%. Besides, the Her2 level in test [2] is 88% (inactive). Besides, the differential viability (reversal) in test [6] (H69AR cells + 2 uM doxorubicin) was 7.43% (inactive). Also, the inhibition is -7.95% (inactive) in test [7] and 2.22% (inactive) in test [8].

Consider `CCCOC(=O)c1ccc(-c2c(C)noc2-c2ccc(OC)cc2O)o1`, for which the viability in test [1] was 98%; in test [3], 98% (inactive); in test [4], 46.3% (inactive); in test [5] it was 75.8% (inactive); in test [6] (setting [9]) it was 86%; in test [6] (setting [10]), 75.8%. For the same compound, the Her2 level in test [2] was 74.5% (inactive). Besides, the differential viability (reversal) in test [6] (H69AR cells + 2 uM doxorubicin) was -10.3% (inactive). Moreover, the inhibition in test [7] is -4.81% (inactive); in test [8], -9.33% (inactive).

As for `CCOC(=O)c1[nH]c(C)c(C(=O)N(C)C)c1C`, the viability is 110% in test [1]; 110% (inactive) in test [3]; 103% (inactive) in test [4]; 95.6% (inactive) in test [5]; 96.6% in test [6] (setting [9]); 95.6% in test [6] (setting [10]). Besides, the Her2 level in test [2] was 88.5% (inactive). Besides, in test [6] (H69AR cells + 2 uM doxorubicin), the differential viability (reversal) was -0.97% (inactive). The inhibition in test [7] was -5.79% (inactive); in test [8], -7.3% (inactive).

On to `CN(C=C1C(=O)CC(C)(C)CC1=O)CCN1CCNCC1`, for which the viability in test [1] was 120%; in test [3] it was 120% (inactive); in test [4], 90.3% (inactive); in test [5], 96% (inactive); in test [6] (setting [9]), 85.8%; in test [6] (setting [10]) it was 96%. For the same compound, the Her2 level in test [2] is 102% (inactive). The differential viability (reversal) in test [6] (H69AR cells + 2 uM doxorubicin) was 10.2% (inactive). Moreover, the inhibition in test [7] is -4.21% (inactive); in test [8] it was 2.13% (inactive).

`COc1cc(OC)cc(C(=O)NCc2n[nH]c(=S)n2-c2ccccc2OC)c1`: the viability in test [1] was 97%; in test [3] it was 97% (inactive); in test [4] it was 109% (inactive); in test [5], 89.4% (inactive); in test [6] (setting [9]), 89.3%; in test [6] (setting [10]), 89.4%. In addition, the Her2 level in test [2] was 88% (inactive). Besides, in test [6] (H69AR cells + 2 uM doxorubicin), the differential viability (reversal) was 0.11% (inactive). For the same compound, the inhibition in test [7] was -7.16% (inactive); in test [8] it was -1.33% (inactive).

As to `CN1C(=O)NC(NC(=O)C2CCCCC2)(C(F)(F)F)C1=O` (stereo not given), the viability was 93% in test [1]; 93% (inactive) in test [3]; 98.7% (inactive) in test [4]; 106% (inactive) in test [5]; 99.8% in test [6] (setting [9]); 106% in test [6] (setting [10]). Besides, the Her2 level in test [2] is 85% (inactive). Moreover, the differential viability (reversal) in test [6] (H69AR cells + 2 uM doxorubicin) is 6.06% (inactive). Moreover, the inhibition in test [7] was -0.92% (inactive); in test [8], -0.65% (inactive).

Broadly, the viability is a read-out of living cells in per cent, often relative to untreated cells. What is called inhibition is the drop in the measured response relative to a control, in per cent.
